Source: PMC3319149 (European Journal of Pharmaceutical Sciences, 2012)
Where “and” joins values, the source holds several entries; their conditions need not be identical. Equal values may be shown once. Entries after “also recorded” stand apart in the source; their conditions may differ. Read-outs that look alike come from different tables or passages of the source. Marks after values point to notes of the source that are not given here. One block for each compound: values may come before it.

Columns and labels:
[1] = molecular target: T1, NTCP (Homo sapiens, UniProt Q14973); test: Taurocholate uptake inhibition study in NTCP-HEK monolayers; type: cell-based
T1 sequence (Q14973 1-349): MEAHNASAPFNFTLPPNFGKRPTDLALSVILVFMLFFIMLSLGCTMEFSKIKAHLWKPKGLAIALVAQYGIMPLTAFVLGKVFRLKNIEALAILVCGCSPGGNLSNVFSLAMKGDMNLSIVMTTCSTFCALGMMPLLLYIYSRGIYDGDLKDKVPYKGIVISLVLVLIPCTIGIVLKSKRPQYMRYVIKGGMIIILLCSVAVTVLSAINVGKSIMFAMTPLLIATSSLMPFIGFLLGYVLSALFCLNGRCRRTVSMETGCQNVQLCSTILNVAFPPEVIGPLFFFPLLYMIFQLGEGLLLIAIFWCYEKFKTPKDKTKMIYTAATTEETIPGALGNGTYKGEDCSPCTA

[2] = system: NTCP-HEK monolayers; test: Passive permeability from uptake in sodium-free buffer, NTCP-HEK monolayers; type: in vitro ADME
[3] = molecular target: T2, ASBT (Homo sapiens, UniProt Q12908); conditions: read-out: Ki (μM) ASBT; ASBT-MDCK; ref Balakrishnan et al., 2006b; cited from earlier work
T2 sequence (Q12908 1-348): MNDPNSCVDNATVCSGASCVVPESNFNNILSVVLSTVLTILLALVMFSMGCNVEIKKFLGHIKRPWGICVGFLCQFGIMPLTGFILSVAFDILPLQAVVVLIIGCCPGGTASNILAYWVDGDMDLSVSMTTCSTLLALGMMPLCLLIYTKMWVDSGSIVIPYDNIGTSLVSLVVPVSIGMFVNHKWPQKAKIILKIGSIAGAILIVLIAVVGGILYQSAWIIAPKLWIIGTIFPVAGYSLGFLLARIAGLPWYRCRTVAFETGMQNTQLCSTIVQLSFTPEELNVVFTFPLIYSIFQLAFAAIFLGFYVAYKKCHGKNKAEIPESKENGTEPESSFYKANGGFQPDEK

[4] = system: ASBT-MDCK monolayers; conditions: passive permeability, ref Balakrishnan et al., 2006b; cited from earlier work
[5] = molecular target: T2, ASBT; test: Taurocholate uptake inhibition study in ASBT-MDCK monolayers; type: cell-based; conditions: for Ki: read-out: Ki (μM) ASBT, inhibition of [3H]-taurocholate uptake (2.5 μM cold TCA), 10 min, 37 °C
[6] = molecular target: T2, ASBT; test: Assessment of inhibition type; type: cell-based; conditions: inhibitor 152 μM (I/Ki = 10), taurocholate 1–200 μM
[7] = molecular target: T1, NTCP; test: Assessment of inhibition type; type: cell-based; conditions: inhibitor 118 μM (I/Ki = 10), taurocholate 1–200 μM
[8] = system: ASBT-MDCK monolayers; test: Passive permeability from uptake in sodium-free buffer, ASBT-MDCK monolayers; type: in vitro ADME
[9] = molecular target: T2, ASBT; test: Uptake study in ASBT-MDCK monolayers; type: cell-based
[10] = molecular target: T1, NTCP; test: Uptake study in NTCP-HEK monolayers; type: cell-based
Procedure, shortened: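 Stably transfected NTCP-HEK cells (hygromycin selection) were seeded at 2.5 × 10⁵/well on poly-D-lysine plates, cultured two days and washed with HBSS. Analogue was given at 1 to 250 μM in HBSS or sodium-free buffer (NaCl replaced by tetraethylammonium chloride). Read-out was acetonitrile lysis then LC/MS. Kinetics were fitted by nonlinear regression (eqns 2, 3). Jmax was normalized to same-occasion taurocholate Jmax. Highest distinguishable Kt = (Jmax/2)/Pp.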

[11] = Ki (μM) NTCP, inhibition of [3H]-taurocholate uptake (2.5 μM cold taurocholate), NTCP-HEK monolayers, 5 min, 37 °C
[12] = passive permeability, sodium-free buffer, NTCP-HEK
[13] = read-out: Ki (μM) NTCP, inhibition of [3H]-taurocholate uptake (2.5 μM cold taurocholate), NTCP-HEK monolayers, 5 min, 37 °C
[14] = read-out: NTCP inhibitor class (strong / moderate / weak), class by Ki, NTCP-HEK

SMILES: C[C@H](CCC(=O)O)[C@H]1CC[C@H]2[C@@H]3[C@@H](OC(=O)c4ccc(F)cc4)C[C@@H]4C[C@H](O)CC[C@]4(C)[C@H]3CC[C@]12C [Compound 3, 7-(4-fluorobenzoyloxy) ursodeoxycholate]
- Ki [5]: 10.3 ± 1.1 µM
- Ki [1, 13]: 183 ± 32 µM
- Ki [1, 14]: > 100 µM

SMILES: C[C@H](CCC(=O)NCC(=O)O)[C@H]1CC[C@H]2[C@@H]3[C@@H](OC(=O)c4cccnc4)C[C@@H]4C[C@H](O)CC[C@]4(C)[C@H]3CC[C@]12C [Compound 8, 7-nicotinoyl glycoursodeoxycholate]
- Ki [5]: 15.2 ± 0.8 µM
- Ki [1, 13]: 11.8 ± 2.1 µM
- type of inhibition of ASBT (best fitting model) [6]: competitive inhibitor; also recorded: competitive model was the best fitting model
- type of inhibition of NTCP (best fitting model) [7]: competitive inhibitor; also recorded: competitive model was the best fitting model
- ASBT Pp*10^6 (cm/s) ([8]; passive permeability, sodium-free buffer, ASBT-MDCK): 0.95±0.05 ×10^−6 cm/s
- NTCP Pp*10^6 (cm/s) [2, 12]: 7.26±0.45 ×10^−6 cm/s

SMILES: C[C@H](CCC(=O)NCC(=O)O)[C@H]1CC[C@H]2[C@@H]3[C@H](O)C[C@H]4C[C@H](OC(=O)c5cccnc5)CC[C@]4(C)[C@H]3CC[C@]12C [Compound 10, 3-nicotinoyl glycochenodeoxycholate]
- Ki [5]: 6.45 ± 0.66 µM
- Ki [1, 13]: 5.38 ± 0.44 µM
- Ki [1, 14]: < 25 µM
- ASBT Norm Jmax ([9]; Jmax normalized to taurocholate Jmax of the same occasion, ASBT-MDCK): 2.11 and 2.1
- Jmax ASBT ([9]; not normalized, ASBT-MDCK): 0.000242 nmol/s/cm^2
- ASBT Kt ([9]; uptake into ASBT-MDCK monolayers, 10 min): 8.49 µM and 8.49 ± 1.34 µM
- NTCP Norm Jmax ([10]; Jmax normalized to taurocholate Jmax of the same occasion, NTCP-HEK): 1.48
- Jmax NTCP ([10]; not normalized, NTCP-HEK): 0.00298 nmol/s/cm^2
- NTCP Kt ([10]; uptake into NTCP-HEK monolayers): 16.3 µM and 16.3 ± 3.0 µM
- ASBT Pp*10^6 (cm/s) ([8]; MDCK): 5.62±0.13 ×10^−6 cm/s
- NTCP Pp*10^6 (cm/s) [2]: 12.7±0.9 ×10^−6 cm/s

SMILES: COC(=O)CC[C@@H](C)[C@H]1CC[C@H]2[C@@H]3[C@@H](O)C[C@@H]4C[C@H](O)CC[C@]4(C)[C@H]3CC[C@]12C [Compound 16, methyl ursodeoxycholate]
- Ki [5]: 29.8 ± 5.1 µM
- Ki [1, 13]: 1.22 ± 0.1 µM

SMILES: C[C@H](CCC(=O)NCCS(=O)(=O)O)[C@H]1CC[C@H]2[C@@H]3[C@H](O)C[C@@H]4C[C@H](O)CC[C@]4(C)[C@H]3C[C@H](O)[C@]12C [taurocholate, Taurocholic acid, reference compound]
- taurocholate Kt NTCP ([10]; value Kt was set to in regression): 5.31 µM

Continued, in another order:

- Ki [1, 11]: 0.939 ± 0.057 µM
- NTCP Pp*10^6 (cm/s) [2, 12]: 60.7±0.5 ×10^−6 cm/s
SMILES: C[C@H](CCC(=O)O)[C@H]1CC[C@H]2[C@@H]3[C@H](O)C[C@@H]4C[C@H](O)CC[C@]4(C)[C@H]3CC[C@]12C [CDCA, chenodeoxycholic acid, reference compound]
- Ki [3]: 1.94 ± 0.17 µM
- ASBT Pp*10^6 (cm/s) [4]: 20.7±0.7 ^a ×10^−6 cm/s

- Ki [1, 11]: 355 ± 59 µM
- Ki ([1]; NTCP inhibitor class (strong / moderate / weak), class by Ki, NTCP-HEK): > 100 µM
- NTCP inhibitor class (strong / moderate / weak) ([1]; class by Ki, NTCP-HEK): weakly
SMILES: C[C@H](CCC(=O)O)[C@H]1CC[C@H]2[C@@H]3C(=O)C[C@@H]4CC(=O)CC[C@]4(C)[C@H]3CC(=O)[C@]12C [Compound 13, dehydrocholic acid]
- Ki (μM) ASBT ([5]; inhibition of [3H]-taurocholate uptake (2.5 μM cold TCA), 10 min, 37 °C): did not inhibit; also recorded: did not show any ASBT inhibition; also recorded: No inhibition

- Ki [1, 11]: 4.9 ± 0.47 µM
- NTCP Pp*10^6 (cm/s) [2, 12]: 27.2±0.8 ×10^−6 cm/s
SMILES: C[C@H](CCC(=O)O)[C@H]1CC[C@H]2[C@@H]3[C@@H](O)C[C@@H]4C[C@H](O)CC[C@]4(C)[C@H]3CC[C@]12C [UDCA, ursodeoxycholic acid, reference compound]
- Ki [3]: 22.6 ± 3 µM
- ASBT Pp*10^6 (cm/s) [4]: 21.2±0.9 ^a ×10^−6 cm/s
